Assay results from different studies.
Lines come from different studies, so protocols differ.
Target: Tyrosine-protein kinase receptor TYRO3 (TYRO3, Homo sapiens, UniProt Q06418)
One construct used (Q06418 41-890): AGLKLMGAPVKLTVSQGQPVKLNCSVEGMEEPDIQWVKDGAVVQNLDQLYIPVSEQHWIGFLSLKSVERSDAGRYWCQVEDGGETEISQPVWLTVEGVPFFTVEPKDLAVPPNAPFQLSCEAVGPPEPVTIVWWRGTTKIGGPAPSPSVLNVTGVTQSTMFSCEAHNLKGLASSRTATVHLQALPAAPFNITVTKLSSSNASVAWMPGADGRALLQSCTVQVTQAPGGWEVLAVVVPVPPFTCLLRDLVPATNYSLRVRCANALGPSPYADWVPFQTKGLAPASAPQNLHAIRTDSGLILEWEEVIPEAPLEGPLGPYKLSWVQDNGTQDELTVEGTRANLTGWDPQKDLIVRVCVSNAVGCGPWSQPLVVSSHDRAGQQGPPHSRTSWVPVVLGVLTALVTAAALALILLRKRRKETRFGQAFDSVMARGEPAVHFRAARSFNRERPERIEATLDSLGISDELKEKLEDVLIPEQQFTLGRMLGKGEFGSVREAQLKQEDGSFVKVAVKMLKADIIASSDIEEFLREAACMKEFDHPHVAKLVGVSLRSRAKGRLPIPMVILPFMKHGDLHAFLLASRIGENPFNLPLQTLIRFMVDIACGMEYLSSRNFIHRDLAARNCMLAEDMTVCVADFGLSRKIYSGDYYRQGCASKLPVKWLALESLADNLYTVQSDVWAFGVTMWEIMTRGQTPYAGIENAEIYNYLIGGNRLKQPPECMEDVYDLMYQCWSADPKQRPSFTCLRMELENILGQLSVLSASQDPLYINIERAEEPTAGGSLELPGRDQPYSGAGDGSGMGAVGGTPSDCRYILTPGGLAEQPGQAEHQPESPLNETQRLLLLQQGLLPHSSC

SMILES	observed	action	method	concentration	quantity	result
Cn1cncc1[C@@](O)(COc1ccc(C#N)cc1-c1ccc(OC(F)(F)F)cc1)c1ccc(C#N)cc1	cell-free assay	–	competition with immobilised ligand	1 µM	remaining binding	100%
C#Cc1n[nH]c2c(-c3cn([C@@H](C)c4ccccn4)c(=O)[nH]c3=O)cc(F)cc12	enzyme activity	inhibitor	–	0.1 µM	inhibition	30.8%
CC(C)(C)c1cc(C=C(C#N)C#N)cc(Br)c1O	enzyme activity	inhibitor	–	0.5 µM	remaining activity	110%
Cc1nn(C)cc1-c1nc2c(N3CCN(Cc4ccc(Cl)cc4)CC3)c(Cl)cnc2[nH]1	binding	–	competition with immobilised ligand	1 µM	remaining binding	73%
C#Cc1n[nH]c2c(-c3cn([C@@H](C)c4ccccc4)c(=O)[nH]c3=O)cc(F)cc12	enzyme activity	inhibitor	–	0.1 µM	inhibition	47.7%
COc1ncccc1-c1cnn2ccc(N3CCN(C(=O)OC(C)C)CC3)nc12	binding	–	competition with immobilised ligand	1 µM	remaining binding	100%
Cn1cc(-c2cc(F)cc(N3CCn4c(cc5c4CCCC5)C3=O)c2CO)cc(Nc2ccc(N3CCN(C4COC4)CC3)cn2)c1=O	enzyme activity	inhibitor	–	0.1 µM	inhibition	17%
N#CC1(c2ccccn2)CCN(Cc2cc(C(=O)O)c(=O)n3ccccc23)CC1	cell-free assay	–	competition with immobilised ligand	1 µM	remaining binding	98%
O=c1[nH]c2ccccc2n1C1CCN(Cc2ccc(-c3[nH]c4cc5ncnc5cc4nc3-c3ccccc3)cc2)CC1	cell-free assay	–	–	0.5 µM	remaining signal	103%
Cn1cc(-c2cccc(N3CCc4c(sc5c4CC(C)(C)C5)C3=O)c2CO)cc(Nc2ccncn2)c1=O	enzyme activity	inhibitor	–	1 µM	inhibition	4%
